Measurements of several laboratories.
Compare with care: the assays were run in different laboratories.
Read-out: cell growth or viability

SMILES | cell line | assay | conditions | endpoint | result
CCOC(=O)c1c(C)ncn1CC(c1cn(C)c2ccc([N+](=O)[O-])cc12)c1cn(C)c2ccc([N+](=O)[O-])cc12 | DH82 | MTS | 24 h | CC50 | > 20 µM
COc1cc2c(OC)nc3c4cc5c(cc4cc(OCCN4CCC(N6CCCCC6)CC4)c3c2cc1OC)OCO5 | HCT-116 | MTT | – | GI50 | 11 µM
CC[C@H](C)C(=O)O[C@H]1C[C@H](O)C=C2C=C[C@H](C)[C@H](CC[C@@H](O)C[C@@H](O)CC(=O)O)[C@H]21 | HCT-116 | SRB | 72 h | IC50 | 3.52 µM
COc1ccc(S(=O)(=O)ON=C2C=C(C)C(=O)C(C)=C2)cc1 | HCT-116 | – | – | CC50 | 7.4 µM
CCc1ncn(CC(c2c[nH]c3ccc(C)cc23)c2c[nH]c3ccc(C)cc23)c1C(=O)OC | DH82 | MTS | 24 h | CC50 | > 20 µM
COC(=O)[C@]1(O)C[C@@H](O)[C@@H](O)[C@H](OC(=O)/C=C/c2ccc(O)c(O)c2)C1 | HCT-116 | WST-1 | – | IC50 | 30.8 µM
O=c1[nH]cc(F)c(=O)[nH]1 | AGS | crystal violet | 72 h | CC50 | 769 µM
C/C=C(/C)C(=O)O[C@@H]1[C@H](OC(C)=O)c2c(ccc3ccc(=O)oc23)OC1(C)C | HCT-116 | WST-1 | – | IC50 | 55.8 µM
COC(=O)c1c(C)ncn1CC(c1c[nH]c2cc(Br)ccc12)c1c[nH]c2cc(Br)ccc12 | DH82 | MTS | 24 h | CC50 | > 20 µM
CC(=O)OC1c2c(ccc3ccc(=O)oc23)OC(C)(C)C1OC(=O)C(C)(O)C(C)O (centres unmarked) | HCT-116 | WST-1 | – | IC50 | 16.1 µM
COc1cc2c(OC)nc3c4cc5c(cc4cc(OC(C)=O)c3c2cc1OC)OCO5 | HCT-116 | MTT | – | GI50 | 1.3 µM
